NPY-Y2 PAM-ag: NPY-Y2 potentiators or agonists, primary screen, cell-based | cells expressing NPY-Y2, potentiator/agonist read-out | Neuropeptide Y receptor type 2 (Homo sapiens), P49146 | 220,000 tested, 0.45% active | AID 1359, 2008 | activation, % at 3.6 µM; in the data active = activation above about 27%;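 note: cells stimulated with NPY near EC25 plus isoproterenol at EC100; 0% = vehicle plus submaximal agonist and 100% = vehicle plus saturating agonist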
Target sequence (P49146 whole entry, looked up): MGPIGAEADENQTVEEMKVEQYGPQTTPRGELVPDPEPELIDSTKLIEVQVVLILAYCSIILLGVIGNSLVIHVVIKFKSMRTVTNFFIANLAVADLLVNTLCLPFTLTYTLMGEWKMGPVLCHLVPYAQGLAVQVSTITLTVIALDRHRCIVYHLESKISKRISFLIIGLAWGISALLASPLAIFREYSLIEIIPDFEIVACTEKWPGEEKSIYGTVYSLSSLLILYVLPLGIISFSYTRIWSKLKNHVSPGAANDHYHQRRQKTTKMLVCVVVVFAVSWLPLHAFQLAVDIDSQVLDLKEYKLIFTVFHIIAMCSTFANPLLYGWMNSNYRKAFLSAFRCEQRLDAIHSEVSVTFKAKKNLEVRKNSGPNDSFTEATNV
NPY1 pot ag: NPY-Y1 receptor potentiators or agonists, primary screen, cell-based; Neuropeptide Y receptor type 1 (Homo sapiens), P25929; NPY-Y1 expressing cells, potentiator/agonist activation; activation, % at 3.6 µM; 220,000 tested, 0.37% active; AID 1304, 2008; in the data active = activation above about 33%, passing the limit was not always enough;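 note: cells stimulated with NPY at EC10 then isoproterenol at EC100; 0% = low agonist plus stimulus and 100% = saturating agonist plus stimulus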
NPY-Y1 antag: NPY-Y1 receptor antagonists, primary screen, cell-based; Neuropeptide Y receptor type 1 (Homo sapiens), P25929; HEK293-CNG Y1 cells, membrane potential fluorescence; NPY at EC95, then isoproterenol; inhibition, % at 3.6 µM; 200,000 tested, 1% active; AID 1040, 2008;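 active = inhibition above the campaign mean inhibition of all tested compounds plus 3 SD, cut at about 20% in these data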;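 note: 0% = DMSO wells given NPY plus isoproterenol and 100% = isoproterenol alone without NPY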
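Test system: HEK293 cells co-expressing NPY Y1 receptor and cyclic-nucleotide gated channel; Also added: NPY (25 nM), isoproterenol (1 µM), Ro 20-1724 (25 µM); Compound dosing: one concentration, 3.6 µM, in 0.4% DMSO; Timing: dye 3 h, compound 60 min room temperature, stimulation 45 min; Technique: Membrane-potential fluorescent dye readout.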
NPY Y2 blocker: NPY-Y2 receptor antagonists, primary screen, cell-based. NPY-Y2 expressing cells, antagonist mode. 140,000 tested, 0.99% active. AID 793, 2007. inhibition, % at 2.7 µM. Neuropeptide Y receptor type 2 (Homo sapiens), P49146; in the data active = inhibition above about 17%;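 note: 0% = vehicle with agonist challenge and 100% = reference antagonist with challenge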
An asterisk follows results filed as active; · = not tested or not shown. Shown are actives, neighbours in structure and some others; about 1.8% of the full set was active somewhere.

SMILES | NPY-Y2 PAM-ag | NPY1 pot ag | NPY-Y1 antag | NPY Y2 blocker
O=C(Nc1ccc(Cl)cc1)Nc1ccc2c(c1)N1CCN=C1S2 | 30.4 | 35.1* | -17.7 | -7.4
CN(C)CCOc1nc(-c2ccccc2)nc2c1oc1ccccc12 | 69.0* | 59.5* | -0.7 | 6.0
COc1ccc(-c2nc(C#N)c(NCc3ccc(F)cc3)o2)cc1OC | -19.5 | -9.9 | 24.2* | 23.6*
CCOC(=O)N1CCN(C(=O)c2ccc(SC)cc2OC)CC1 | -4.4 | 9.9 | 6.4 | ·
Cc1cc(Oc2ccccc2F)nc(NCc2ccccc2)n1 | -38.5 | -8.2 | 25.7* | 24.4*
Cc1nnc(SCc2nc3sc4c(c3c(=O)[nH]2)CCCC4)[nH]c1=O | -8.0 | 6.3 | 1.1 | ·
CCc1nc2sc(C#N)c(N)c2c2c1CCCC2 | -19.8 | -76.1 | 49.0* | 57.5*
Cc1ccc2c(c1)-c1c(ssc1=S)C(C)(C)N2C(=O)CSc1nncn1C | 18.2 | 9.5 | -2.4 | 1.8
Cc1ccc(C(c2nnnn2C(C)(C)C)N(Cc2ccco2)Cc2cccs2)cc1 (stereo not given) | -14.4 | 8.2 | 5.4 | 18.2*
O=S(=O)(Nc1ccc(Cl)cc1)c1ccc2c(c1)CCO2 | 14.7 | 20.1 | · | ·
COc1ccc(C(C)=O)cc1CSc1nc2ccccc2c(=O)n1-c1cccc(C)c1 | -3.0 | -3.3 | 1.1 | 6.2
CC12CCC(C(=O)NCc3cccnc3)(OC1=O)C2(C)C (stereo not given) | -20.1 | -3.2 | 4.0 | 2.5
CCN(NC(=O)C(O)(c1ccc(F)cc1)c1ccc(F)cc1)C(=O)c1ccccc1 | -26.2 | -19.6 | 23.4* | 25.1*
CCN(C(=O)COC(=O)c1cc(=O)[nH]c2ccccc12)C1CCS(=O)(=O)C1 (stereo not given) | -7.6 | 9.7 | · | ·
O=C(OCC(=O)N1CCCCC1)c1cc(NS(=O)(=O)c2ccc(Cl)c([N+](=O)[O-])c2)ccc1O | 5.8 | -1.8 | -1.6 | 8.8
COc1ccc(NS(=O)(=O)c2cc(C)ccc2NC(=O)c2cc(C)oc2C)cc1 | -22.1 | -32.8 | 23.3* | 35.6*
Brc1ccc(-c2csc(/N=C/N3CCOCC3)n2)cc1 | -11.9 | -23.4 | 35.1* | 8.3
O=C(Nc1ncc2c(n1)-c1ccccc1CC2)c1cccc(Cl)c1 | -31.4 | -42.6 | 34.0* | 24.7*
O=C(c1ccc(-c2cc(Cl)ccc2Cl)o1)N1CCOCC1 | -8.8 | -11.5 | 20.3* | ·
O=C1N(Cc2cccc(Cl)c2)C[C@@H]2C[C@@H](c3cccn3-c3ccccn3)N3CCC[C@@]123 | -15.2 | -9.1 | 18.5 | ·
CC(=O)c1sc(NC(=O)C2(F)C(F)(F)C(F)(F)C(F)(F)C(F)(F)C2(F)F)nc1C | 53.8* | 56.0* | -3.7 | 3.0
O=C1CCC(/C=C/c2ccccc2)=NN1Cc1ccc(Cl)c(Cl)c1 | -10.3 | -34.0 | 20.4* | 24.6*
C/C=C(/C)C(=O)O[C@@H]1[C@H](OC(=O)C=C(C)C)c2c(ccc3ccc(=O)oc23)OC1(C)C | 4.2 | 2.5 | 5.7 | 4.4
O=C(c1ccccc1F)N(NC(=O)C(O)(c1ccccc1)c1ccccc1)c1ccccc1 | -1.9 | -47.1 | 39.0* | 30.5*
CCc1noc(C)c1C(=O)N1CC(C)OC(C)C1 (stereo not given) | 95.5* | 77.9* | -9.9 | -0.9
SMILES | NPY-Y2 PAM-ag | NPY1 pot ag | NPY-Y1 antag | NPY Y2 blocker
CN(C)CCn1c(C(=O)Nc2ccccc2)cc2ccccc21 | -36.0 | -67.0 | 38.1* | 19.6*
CC(C)C(c1nnnn1Cc1ccccc1)N(Cc1ccco1)Cc1cccs1 (stereo not given) | 6.3 | 4.7 | -0.6 | 3.9
O=C(NNc1ncccc1Cl)c1c(Cl)cccc1Cl | -5.6 | -11.2 | 4.1 | ·
O=[N+]([O-])c1ccc(S(=O)(=O)NCCc2ccncc2)cc1 | -14.1 | -3.3 | 0.2 | ·
COc1ccc(NS(=O)(=O)c2cccc(C(=O)NNC(=O)c3cc(C)oc3C)c2)cc1 | -0.5 | 19.4 | -2.7 | -0.7
CCOC(=O)c1cnc2ccc(OCC)cc2c1NCc1ccccc1OC | -23.7 | -60.4 | 27.3* | 49.4*
NS(=O)(=O)c1ccc(CCn2c(=S)[nH]c3ccc(F)cc3c2=O)cc1 | 0.7 | 13.6 | -0.9 | ·
CC1=NN(c2ccc(Cl)cc2)C(=O)/C1=C\c1cccn1-c1ccc(S(N)(=O)=O)cc1 | 48.9* | 60.4* | -16.6 | -6.0
CC/C(=N\Nc1ccccc1[N+](=O)[O-])c1ccc(O)cc1 | 46.8* | 74.1* | -11.7 | ·
O=S(=O)(/N=C(/Nc1ccccc1)c1ccccc1O)c1ccccc1 | 1.2 | -0.9 | -1.8 | ·
CC(C)C(=O)NNC(=O)c1cc2sccc2s1 | 9.5 | 10.0 | · | ·
CC(C)(C)n1nnnc1C(c1ccc(F)cc1)N(Cc1ccc(F)cc1)Cc1ccco1 (stereo not given) | -6.8 | -10.1 | 47.4* | 26.8*
O=C(C[n+]1cn(C(F)F)c2ccccc21)c1ccc(OC(F)F)cc1 | 11.0 | 4.1 | 1.2 | ·

Assay outcomes deposited in PubChem by The Scripps Research Institute Molecular Screening Center.
